Series [1] relates to Mus musculus. Briefly: Protective index is defined as ND50 (i.p.) divided by MES ED50(i.p.). The class given is functional. A digest of the protocol: (§1)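 Ratio of ND50 from the wire traction test to MES ED50, both measured by the same route (ip or oral) in the same animals. Quantal dose-response data for each were evaluated by Litchfield-Wilcoxon.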
In series [2] the test system is Mus musculus. Briefly: Compound was evaluated for anticonvulsant activity by maximal electroshock assay(MES) in mice after ip administration; 62-102. The class given is functional. The gist of the method: (§2)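 Male Hilltop ICR-derived mice (19-30 g), groups of 8-10, dosed ip with compound or aqueous vehicle. After 15 min pretreatment, a transcorneal 60-Hz, 50 mA shock was given for 0.2 s. Just before the shock, each mouse was tested on a horizontal wire (10 s). Quantal data were analysed by Litchfield-Wilcoxon to give ED50 with 95% confidence limits.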

For series [3], the system named is Mus musculus. Briefly: Dose causing a neurological deficit in 50% of mice after ip administration. The format is functional. A digest of the protocol:
(§3)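 Traction test in male Hilltop ICR-derived mice (19-30 g, groups of 8-10) just before electroshock, 15 min after ip or 30 min after oral dosing. Mice placed on a 16-gauge, 65-cm copper wire 40 cm above the table; deficit scored as failure to stay on for 10 s. ND50 with 95% limits by Litchfield-Wilcoxon.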

Series [4] concerns Mus musculus. Briefly: compound was evaluated for anticonvulsant activity by maximal electroshock assay(MES) in mice after ip administration. The format is functional. The gist of the method:
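Male Hilltop ICR-derived mice, 19-30 g, groups of 8-10, given compound or aqueous vehicle […] before transcorneal electroshock (50 mA, 60 Hz, 0.2 s). Shock delivered after the traction test. ED50 with 95% confidence limits estimated from quantal data by Litchfield-Wilcoxon.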
(The maximal electroshock test induces tonic seizures with an electrical stimulus.)

The test system of series [5] is Rattus norvegicus. As to the kind of experiment: Compound was evaluated for anticonvulsant activity by maximal electroshock assay(MES) in rat after ip administration; 2.9-19. The format is functional.
In series [6] the test system is Rattus norvegicus. Briefly: Dose of compound causing a neurological deficit in 50% of rat after ip administration. The class given is functional. The gist of the method: (§4)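 Rats (Simonsen Sprague-Dawley-derived, 80-110 g, groups of 8-10) placed on a suspended 16-gauge, 65-cm copper wire just before electroshock. Deficit scored as inability to remain for 8 s. Pretreatment was 15 min ip or 30 min oral. Quantal data analysed by Litchfield-Wilcoxon to give ND50 with 95% limits.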

Series [7] concerns Mus musculus. As to the kind of experiment: Protective index defined as ND50 (p.o.) divided by MES ED50(op). The class given is functional. A digest of the protocol: as §1
For series [8], the system named is Mus musculus. As to the kind of experiment: Compound was evaluated for anticonvulsant activity by maximal electroshock assay(MES) in mice after po administration; 60-147. The class given is functional. The gist of the method: (§5)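 Male Hilltop ICR-derived mice (19-30 g), groups of 8-10, given compound or aqueous vehicle orally. The transcorneal 60-Hz shock (50 mA, 0.2 s) followed a 30 min pretreatment and a wire-hang neurological check (10 s). ED50 and 95% confidence limits were obtained from quantal data by the Litchfield-Wilcoxon method.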

Series [9] has as its system Mus musculus. Briefly: Dose causing a neurological deficit in 50% of mice following p.o. administration. The format is functional. A digest of the protocol: as §3
Series [10] has as its system Mus musculus. As to the kind of experiment: Compound was evaluated for anticonvulsant activity by maximal electroshock assay(MES) in mice after ip administration; 8-19. The class given is functional. The gist of the method:
as §2

Series [11] concerns Mus musculus. As to the kind of experiment: (§6) Lethal dose was measured in mice after ip administration. The format is functional. A digest of the protocol:
(§7)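 Male Simonsen ICR-derived mice (16-24 g), groups of three, given compound ip in increasing doses within a behavioral screen. Deaths counted on day 5, and LD50 estimated from 5-day survival. Quantal data analysed by the Litchfield-Wilcoxon method.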

Series [12] relates to Rattus norvegicus. As to the kind of experiment: Compound was evaluated for anticonvulsant activity by maximal electroshock assay(MES) in rat after po administration. The format is functional. The gist of the method: (§8)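 Male Simonsen Sprague-Dawley-derived rats, 80-110 g, groups of 8-10, dosed with compound or aqueous vehicle; pretreatment 15 min after ip or 30 min after oral dosing. Transcorneal electroshock, 150 mA, 60 Hz, 0.2 s, given after the wire test. ED50 with 95% confidence limits from quantal data by Litchfield-Wilcoxon.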

The test system of series [13] is Mus musculus. Briefly: Dose of compound causing a neurological deficit in 50% of mice after ip administration; 71-93. The class given is functional. A digest of the protocol: as §3
The test system of series [14] is Mus musculus. As to the kind of experiment: Compound was evaluated for anticonvulsant activity by maximal electroshock assay(MES) in mice after ip administration; 38-55. The format is functional. The gist of the method:
as §2

Series [15] has as its system Mus musculus. As to the kind of experiment: Dose of compound causing a neurological deficit in 50% of mice after ip administration; 34-82. The class given is functional. The gist of the method:
as §3

Series [16] has as its system Mus musculus. Briefly: Compound was evaluated for anticonvulsant activity by maximal electroshock assay(MES) in mice after ip administration; 14-24. The class given is functional. A digest of the protocol: as §2
Series [17] concerns Mus musculus. Briefly: Compound was evaluated for anticonvulsant activity by maximal electroshock assay(MES) in mice after po administration; 68-149. The class given is functional. A digest of the protocol:
as §5

For series [18], the system named is Mus musculus. As to the kind of experiment: Anticonvulsant activity in mouse maximal electroshock assay following i.p. administration. The format is functional. Conditions: ip. The gist of the method:
as §2

Series [19] deals with Mus musculus. As to the kind of experiment: Dose of compound causing a neurological deficit in 50% of mice after ip administration. The class given is functional. The gist of the method: as §3
Series [20] deals with Rattus norvegicus. As to the kind of experiment: Dose of compound causing a neurological deficit in 50% of rat after po administration. The format is functional. A digest of the protocol: as §4
Series [21] has as its system Rattus norvegicus. Briefly: Compound was evaluated for anticonvulsant activity by maximal electroshock assay(MES) in rat after ip administration; 14-33. The class given is functional.
The test system of series [22] is Mus musculus. As to the kind of experiment: Compound was evaluated for anticonvulsant activity by maximal electroshock assay(MES) in mice after ip administration; 31-39. The format is functional. A digest of the protocol: as §2
Series [23] relates to Rattus norvegicus. As to the kind of experiment: Dose of compound causing a neurological deficit in 50% of rat after ip administration; 119-211. The class given is functional. The gist of the method: as §4
Series [24] can be described thus: as §6. The format is toxicity, organism-based. Conditions: mouse, in vivo. A digest of the protocol: as §7
Series [25] deals with Rattus norvegicus. As to the kind of experiment: Compound was evaluated for anticonvulsant activity by maximal electroshock assay(MES) in rat after po administration; 30-125. The format is functional. The gist of the method:
as §8

The test system of series [26] is Mus musculus. As to the kind of experiment: Compound was evaluated for anticonvulsant activity by maximal electroshock assay(MES) in mice after po administration; 55-125. The class given is functional. A digest of the protocol: as §5
The test system of series [27] is Mus musculus. Briefly: Dose of compound causing a neurological deficit in 50% of mice after ip administration; 80-115. The class given is functional. A digest of the protocol: as §3
In series [28] the test system is Mus musculus. Briefly: Dose of compound causing a neurological deficit in 50% of mice after ip administration; 13-115. The format is functional. The gist of the method:
as §3

Series [29] relates to Rattus norvegicus. As to the kind of experiment: Compound was evaluated for anticonvulsant activity by maximal electroshock assay(MES) in rat after po administration; 11-42. The class given is functional. A digest of the protocol: as §8
Series [30] deals with Rattus norvegicus. Briefly: Dose of compound causing a neurological deficit in 50% of rat after ip administration; 26-92. The format is functional. The gist of the method: as §4
Series [31] relates to Mus musculus. Briefly: Compound was evaluated for anticonvulsant activity by maximal electroshock assay(MES) in mice after po administration; 16-32. The class given is functional. A digest of the protocol:
as §5

Series [32] concerns Rattus norvegicus. Briefly: Compound was evaluated for anticonvulsant activity by maximal electroshock assay(MES) in rat after ip administration; 5.3-12. The format is functional. A digest of the protocol:
as §8

Series [33] deals with Mus musculus. Briefly: Compound was evaluated for anticonvulsant activity by maximal electroshock assay(MES) in mice after ip administration; 37-68. The class given is functional. A digest of the protocol:
as §2

SMILES strings stand for the structures. “And” between values parts separate entries of the source, which are not always exact repeats. Equal values may be shown once.

One may read the ED50 as the dose that gives a 50% effect, or the effect in half of the subjects. A lower ED50 goes with greater potency. Regarding `COc1cc2cccc(C(=O)Cn3ccnc3)c2cc1OC.Cl`, the PI in series [1] is reported as above 1.3. In [2], this molecule returned an ED50 of 79 mg/kg. Also, the ND50 in series [3] is above 100 mg/kg.

The molecule `COC(Cn1ccnc1)(OC)c1ccc2ccccc2c1` returned a 50% effective dose (ED50) in series [4] above 40 mg/kg. Moreover, the ND50 in series [3] is above 40 mg/kg.

One may read the LD50 as the dose at which mortality reaches 50%. Take `Br.CCc1ccc2cc(C(=O)Cn3ccnc3)ccc2c1`: the ED50 is 5.5 mg/kg in [5], 84 mg/kg in [8], 12 mg/kg in series [10] and above 30 mg/kg in series [12]. Also, the PI in series [1] is above 8.1; in series [7], above 1.2. Besides, the ND50 in [6], in [9] and in [3] was above 100 mg/kg in each case. Besides, the 50% lethal dose (LD50) in series [11] is above 100 mg/kg.

`Cl.Clc1ccc(OC(Cn2ccnc2)c2ccc3ccccc3c2)cc1` (centres undefined): in [1], the PI came out at 1.8. The molecule also gave an ND50 in [13] of 82 mg/kg. Also, the ED50 in series [14] is 46 mg/kg.

The molecule `COC(Cn1ccnc1)c1cccc2ccccc12` (centres undefined) registered a PI in [1] of 2.7. Besides, the ND50 in [15] turned out to be 51 mg/kg. In series [16], the ED50 stood at 19 mg/kg.

For `CCc1ccc2cc(C3(Cn4ccnc4)OCCO3)ccc2c1.Cl`, the PI in series [1] is above 4; in series [7], above 2. Moreover, the values for the ED50 in series [17] and in [18] were 100 mg/kg and 25 mg/kg, respectively. Moreover, the ND50 in series [9] was above 200 mg/kg; in series [19], above 100 mg/kg.

For `OC(Cn1ccnc1)c1cccc2ccccc12` (centres undefined), the PI in series [1] is 2.6 and 6.4; in series [7], >3.7 and >4.8. Moreover, the ND50 in series [20] was above 300 mg/kg; in series [23] it was 153 mg/kg; in series [9] it was above 300 mg/kg; in series [27], 89 mg/kg. Also, the ED50 in [21] worked out at 24 mg/kg; in series [22], 34 mg/kg; in series [25], 62 mg/kg; in series [26] it was 82 mg/kg. Moreover, the LD50 in series [24] is above 300 mg/kg.

Turning to `Cl.c1ccc2c(C3(Cn4ccnc4)OCCO3)cccc2c1`, the ND50 was around 200 mg/kg in [20], 28 mg/kg in [28], 44 mg/kg in series [30] and above 100 mg/kg in series [9]. The PI in series [7] was >4.3 and ~9. The ED50 in series [29] worked out at 22 mg/kg; in [31] it was 23 mg/kg; in series [32], 7.8 mg/kg.

For `Cl.O=C(Cn1ccnc1)c1ccc2cc(Cl)ccc2c1`, the PI in series [1] is on record as above 2. This molecule registered an ED50 in [33] of 51 mg/kg. The molecule further returned an ND50 in series [3] above 100 mg/kg.

Source of the values: ChEMBL document CHEMBL1121883, “1-(Naphthylalkyl)-1H-imidazole derivatives, a new class of anticonvulsant agents” (J Med Chem, 1981).
